Reference: ChEMBL document CHEMBL1143709, “Human and rat monoamine oxidase-A are differentially inhibited by (S)-4-alkylthioamphetamine derivatives: insights from molecular modeling studies” (Bioorg Med Chem, 2007)

Tests used:
[1] = target: T1, Amine oxidase [flavin-containing] A (Rattus norvegicus, UniProt P21396); experiment: Inhibition of rat brain MAOA
T1 sequence (P21396 whole entry): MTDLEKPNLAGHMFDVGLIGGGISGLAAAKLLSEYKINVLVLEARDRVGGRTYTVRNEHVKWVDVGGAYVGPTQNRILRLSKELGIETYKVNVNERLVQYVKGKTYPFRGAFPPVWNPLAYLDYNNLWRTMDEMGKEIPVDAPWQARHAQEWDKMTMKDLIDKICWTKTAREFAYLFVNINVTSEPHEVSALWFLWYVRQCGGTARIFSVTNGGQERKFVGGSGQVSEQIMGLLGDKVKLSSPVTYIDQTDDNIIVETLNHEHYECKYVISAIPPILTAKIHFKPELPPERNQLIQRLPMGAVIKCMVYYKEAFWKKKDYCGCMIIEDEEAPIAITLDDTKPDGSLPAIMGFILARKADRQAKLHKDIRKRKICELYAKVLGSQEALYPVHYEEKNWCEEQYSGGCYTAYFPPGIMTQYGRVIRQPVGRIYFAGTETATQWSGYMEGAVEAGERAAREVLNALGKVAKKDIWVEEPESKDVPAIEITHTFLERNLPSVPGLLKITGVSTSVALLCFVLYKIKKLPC
Summary of the method: (§1)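 Enzyme was a crude brain mitochondrial suspension from male Sprague–Dawley rats (180–220 g). Substrates were 5-HT 100 μM for MAO-A and DMAPEA 5 μM for MAO-B. Substrates and metabolites were measured by C18 reverse-phase HPLC with electrochemical detection. IC50 was taken from % inhibition versus -log concentration, at least two experiments in triplicate, mean ± SD. Ki came from Cheng-Prusoff.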

[2] = target: T2, Amine oxidase [flavin-containing] B (Rattus norvegicus, UniProt P19643); experiment: Inhibition of rat brain MAOB; summary of the method: as §1
T2 sequence (P19643 whole entry): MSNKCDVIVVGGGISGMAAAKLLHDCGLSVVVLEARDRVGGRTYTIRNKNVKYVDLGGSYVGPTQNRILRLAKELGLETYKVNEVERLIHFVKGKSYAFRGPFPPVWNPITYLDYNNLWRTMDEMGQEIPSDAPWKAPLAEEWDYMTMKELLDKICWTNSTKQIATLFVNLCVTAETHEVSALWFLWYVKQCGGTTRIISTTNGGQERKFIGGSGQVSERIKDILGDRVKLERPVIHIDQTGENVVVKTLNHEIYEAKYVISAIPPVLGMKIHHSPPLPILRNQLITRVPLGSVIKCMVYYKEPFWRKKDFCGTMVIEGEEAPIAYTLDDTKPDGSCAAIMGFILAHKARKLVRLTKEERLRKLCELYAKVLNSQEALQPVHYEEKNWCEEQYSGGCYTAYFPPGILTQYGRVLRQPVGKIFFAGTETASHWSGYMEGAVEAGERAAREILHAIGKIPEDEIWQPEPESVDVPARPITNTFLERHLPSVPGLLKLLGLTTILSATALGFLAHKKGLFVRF

[3] = target: T3, Amine oxidase [flavin-containing] A (Homo sapiens, UniProt P21397); experiment: Inhibition of human recombinant MAOA expressed in Pichia pastoris
T3 sequence (P21397 whole entry): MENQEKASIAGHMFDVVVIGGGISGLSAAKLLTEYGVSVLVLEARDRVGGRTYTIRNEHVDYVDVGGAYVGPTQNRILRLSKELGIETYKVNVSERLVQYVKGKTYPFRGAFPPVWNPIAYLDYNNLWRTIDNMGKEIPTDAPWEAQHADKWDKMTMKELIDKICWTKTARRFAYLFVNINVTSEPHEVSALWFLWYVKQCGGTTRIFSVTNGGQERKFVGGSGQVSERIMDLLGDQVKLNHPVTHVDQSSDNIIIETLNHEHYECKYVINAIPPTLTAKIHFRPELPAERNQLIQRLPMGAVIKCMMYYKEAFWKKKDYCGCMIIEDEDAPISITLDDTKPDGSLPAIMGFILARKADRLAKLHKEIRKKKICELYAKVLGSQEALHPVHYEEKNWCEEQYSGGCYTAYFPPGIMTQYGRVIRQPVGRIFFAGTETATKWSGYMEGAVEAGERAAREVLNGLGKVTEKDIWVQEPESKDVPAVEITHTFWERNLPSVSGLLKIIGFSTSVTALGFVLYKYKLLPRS
Summary of the method: (§2)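 Purified recombinant enzyme desalted on Sephadex G-25 into 50 mM potassium phosphate pH 7.5 with 0.8% β-octyl-glucoside. Activity was read spectrophotometrically with and without inhibitor in 50 mM HEPES pH 7.5 with 0.5% reduced Triton X-100 at 25°C. Substrates were kynuramine for MAO-A and benzylamine for MAO-B.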

[4] = target: T4, Amine oxidase [flavin-containing] B (Homo sapiens, UniProt P27338); experiment: Inhibition of human recombinant MAOB expressed in Pichia pastoris; summary of the method: as §2
T4 sequence (P27338 whole entry): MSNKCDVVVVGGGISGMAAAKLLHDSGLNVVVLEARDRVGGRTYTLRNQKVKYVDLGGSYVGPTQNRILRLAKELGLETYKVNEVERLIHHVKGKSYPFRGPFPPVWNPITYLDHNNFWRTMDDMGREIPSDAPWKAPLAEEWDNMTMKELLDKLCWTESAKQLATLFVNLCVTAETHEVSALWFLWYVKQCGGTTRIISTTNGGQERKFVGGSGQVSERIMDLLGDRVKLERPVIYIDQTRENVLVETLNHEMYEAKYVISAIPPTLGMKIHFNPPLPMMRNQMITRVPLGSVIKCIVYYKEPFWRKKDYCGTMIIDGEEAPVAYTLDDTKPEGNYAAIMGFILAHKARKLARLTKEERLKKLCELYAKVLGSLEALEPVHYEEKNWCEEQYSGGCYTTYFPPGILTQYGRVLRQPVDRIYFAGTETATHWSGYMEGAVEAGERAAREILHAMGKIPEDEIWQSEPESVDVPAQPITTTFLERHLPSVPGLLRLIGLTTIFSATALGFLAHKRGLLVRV

SMILES	Ki [1] [µM]	Ki [2] [µM]	Ki [3] [µM]	Ki [4] [µM]
CCCSc1ccc(C[C@H](C)N)cc1	0.115	15000	0.03	14
CCSc1ccc(C[C@H](C)N)cc1	0.054	> 100	0.075	> 100
CCCCSc1ccc(C[C@H](C)N)cc1	0.392	8.92	0.022	4.58
CSc1ccc(C[C@H](C)N)cc1	0.245	> 100	0.133	–
